According to ChEMBL document CHEMBL3044548, “Phytotoxic and antimicrobial activities of catechin derivatives” (2004):
In brackets after ≈: the same amount, converted by molar mass. Activity calls are given as the source filed them. No cut-off for these calls is given here.

Columns and labels:
Trichoderma reesei = test: Antifungal activity against Trichoderma reesei at 12.5 to 25 ug/ml after 96 hr by spectrophotometry; format: functional, organism-based
In short: (§1)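 Spore germination assay. Spores taken from 4-week-old PDA cultures kept in the dark at 24 °C and adjusted to 1 × 10⁵ spores/mL. 100 µL of spores added to serial dilutions of derivatives in PDB, from 1 mg/mL DMSO stocks. Value is the minimum concentration inhibiting germination. DMSO-only controls.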

Fusarium oxysporum [1] = test: Antifungal activity against Fusarium oxysporum at 12.5 to 25 ug/ml after 96 hr by spectrophotometry; format: functional, organism-based; in short: as §1
Xanthomonas campestris [2] = test: Bactericidal activity against Xanthomonas euvesicatoria at 6.3 ug/ml after 24 hr by BacLight bacterial viability fluorescence assay; format: functional, organism-based
[3] = system: Pectobacterium carotovorum; test: Antibacterial activity against Pectobacterium carotovorum after 24 hr by spectrophotometry; format: functional
In short: (§2)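 Bacterial isolates grown overnight at 37 °C to OD600 0.2. 5 µL of suspension incubated with serial dilutions of derivatives (100 to 0.05 µg) from 1 mg/mL DMSO stocks, 37 °C for 24 h. OD600 read; net growth is OD after 24 h minus OD at start. Percent inhibition is (untreated − treated)/untreated × 100. Two separate replicates. DMSO-only controls.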

Trichoderma viride = test: Antifungal activity against Hypocrea rufa at 12.5 to 25 ug/ml after 96 hr by spectrophotometry; format: functional, organism-based; in short: as §1
Pseudomonas fluorescens [4] = test: Bactericidal activity against Pseudomonas fluorescens at 3.1 ug/ml after 24 hr by BacLight bacterial viability fluorescence assay; format: functional, organism-based
Pseudomonas fluorescens [5] = test: Antibacterial activity against Pseudomonas fluorescens after 24 hr by spectrophotometry; format: functional; in short: as §2
[6] = system: Pectobacterium carotovorum; test: Bactericidal activity against Pectobacterium carotovorum at 3.1 ug/ml after 24 hr by BacLight bacterial viability fluorescence assay; format: functional, organism-based
Erwinia amylovora [7] = test: Bactericidal activity against Erwinia amylovora at 1.6 ug/ml after 24 hr by BacLight bacterial viability fluorescence assay; format: functional, organism-based
Aspergillus niger [8] = test: Antifungal activity against Aspergillus niger at 12.5 to 25 ug/ml after 96 hr by spectrophotometry; format: functional, organism-based; in short: as §1
Xanthomonas campestris [9] = test: Antibacterial activity against Xanthomonas campestris pv. vesicatoria after 24 hr by spectrophotometry; format: functional; in short: as §2
Penicillium sp. [10] = test: Antifungal activity against Penicillium sp. at 12.5 to 25 ug/ml after 96 hr by spectrophotometry; format: functional, organism-based; in short: as §1
Erwinia amylovora [11] = test: Antibacterial activity against Erwinia amylovora after 24 hr by spectrophotometry; format: functional; in short: as §2
Centaurea maculosa [12] = test: Herbicidal activity against Centaurea maculosa assessed as shoot growth inhibition at 200 ug/ml after 7 days; format: functional, organism-based
In short: (§3)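 Ten-day-old seedlings were placed in 5 mL liquid MS basal medium and given filter-sterilized compound at 10, 50, 100 or 200 µg mL^-1. Controls received a methanol vehicle. Cultures were kept at 27 ± 2 °C, shaken at 90 rpm, under 24 µmol m^-2 s^-1 light for 7 days. Shoot and root differentiation were given as percent inhibition versus untreated control, mean ± SD, n = 5.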

Gaillardia aristata = test: Herbicidal activity against Gaillardia aristata assessed as shoot growth inhibition at 200 ug/ml after 7 days; format: functional, organism-based; in short: as §3
Centaurea maculosa [13] = test: Herbicidal activity against Centaurea maculosa assessed as inhibition of root differentiation at 200 ug/ml after 7 days; format: functional, organism-based; in short: as §3
Arabidopsis thaliana = test: Herbicidal activity against Arabidopsis thaliana assessed as shoot growth inhibition at 200 ug/ml after 7 days; format: functional, organism-based; in short: as §3
Solanum lycopersicum = test: Herbicidal activity against Solanum lycopersicum (tomato) assessed as shoot growth inhibition at 200 ug/ml after 7 days; format: functional, organism-based; in short: as §3
Ocimum basilicum = test: Herbicidal activity against Ocimum basilicum assessed as shoot growth inhibition at 200 ug/ml after 7 days; format: functional, organism-based; in short: as §3
Fusarium oxysporum [14] = test: Antifungal activity against Fusarium oxysporum at 25 ug/ml after 96 hr by spectrophotometry; format: functional, organism-based; in short: as §1
Aspergillus niger [15] = test: Antifungal activity against Aspergillus niger at 25 ug/ml after 96 hr by spectrophotometry; format: functional, organism-based
In short: (§4)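 Spores from 4-week-old cultures grown on PDA at 24 °C in the dark were rinsed off in sterile water and adjusted to 1 × 10⁵ spores mL^-1. Spores were incubated with serial dilutions in PDB in 96-well plates at 37 °C under humidity. Controls were DMSO vehicle and (+)-catechin.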

Penicillium sp. [16] = test: Antifungal activity against Penicillium sp. at 25 ug/ml after 96 hr by spectrophotometry; format: functional, organism-based; in short: as §4

| SMILES | Activity (Trichoderma reesei) | Activity (Fusarium oxysporum [1]) | Activity (Xanthomonas campestris [2]) | MIC [3] [µg/mL] | Activity (Trichoderma viride) | Activity (Pseudomonas fluorescens [4]) | MIC (Pseudomonas fluorescens [5]) [µg/mL] | Activity [6] | Activity (Erwinia amylovora [7]) | Activity (Aspergillus niger [8]) | MIC (Xanthomonas campestris [9]) [µg/mL] | Activity (Penicillium sp. [10]) | MIC (Erwinia amylovora [11]) [µg/mL] | other results |
| --- | --- | --- | --- | --- | --- | --- | --- | --- | --- | --- | --- | --- | --- | --- |
| CC1(C)O[C@H]2Cc3c(O)cc(O)cc3O[C@@H]2c2cc(O)c(O)cc21 | inactive | inactive | Active | 1.6 (≈ 4.84 µM) | inactive | Active | 3.1 (≈ 9.38 µM) | Active | Active | inactive | 6.3 (≈ 19.1 µM) | inactive | 3.1 (≈ 9.38 µM) | – |
| CC1(C)OC2Cc3c(O)cc(O)cc3OC2c2cc(O)c(O)cc21 (racemic) | inactive | inactive | Active | 12.5 (≈ 37.8 µM) | inactive | Active | 12.5 (≈ 37.8 µM) | Active | Active | inactive | 12.5 (≈ 37.8 µM) | inactive | 12.5 (≈ 37.8 µM) | growth inhibition (GI) (Centaurea maculosa [12]): Active; growth inhibition (GI) (Gaillardia aristata): Active; inhibition (Centaurea maculosa [13]): Active; growth inhibition (GI) (Arabidopsis thaliana): Active; growth inhibition (GI) (Solanum lycopersicum): Active; growth inhibition (GI) (Ocimum basilicum): Active |
| COc1cc(OC)c2c(c1)OC(c1ccc(OC)c(OC)c1)C(O)C2 (racemic) | inactive | inactive | Active | 6.3 (≈ 18.2 µM) | inactive | Active | 12.5 (≈ 36.1 µM) | Active | Active | inactive | 12.5 (≈ 36.1 µM) | inactive | 12.5 (≈ 36.1 µM) | growth inhibition (GI) (Centaurea maculosa [12]): Active; growth inhibition (GI) (Gaillardia aristata): Active; inhibition (Centaurea maculosa [13]): Active; growth inhibition (GI) (Arabidopsis thaliana): Active; growth inhibition (GI) (Solanum lycopersicum): Active; growth inhibition (GI) (Ocimum basilicum): Active |
| Oc1cc(O)c2c(c1)OC(c1ccc(O)c(O)c1)C(O)C2 (racemic) | inactive | inactive | Active | – | inactive | Active | – | Active | Active | inactive | – | inactive | – | – |
| CC(=O)Oc1cc(OC(C)=O)c2c(c1)OC(c1ccc(OC(C)=O)c(OC(C)=O)c1)C(OC(C)=O)C2 (racemic) [(+/-)-PENTAACETYLCATECHIN] | inactive | inactive | Active | 25 (≈ 50 µM) | inactive | Active | 12.5 (≈ 25 µM) | Active | Active | inactive | 25 (≈ 50 µM) | inactive | 25 (≈ 50 µM) | – |
| CC(=O)Oc1cc(OC(C)=O)c2c(c1)O[C@H](c1ccc(OC(C)=O)c(OC(C)=O)c1)[C@@H](OC(C)=O)C2 [CATECHIN PENTAACETATE] | inactive | – | Active | 6.3 (≈ 12.6 µM) | inactive | Active | 6.3 (≈ 12.6 µM) | Active | Active | inactive | 6.3 (≈ 12.6 µM) | inactive | 6.3 (≈ 12.6 µM) | Activity (Fusarium oxysporum [14]): Active |
| COc1cc(OC)c2c(c1)O[C@H](c1ccc(OC)c(OC)c1)[C@@H](O)C2 [CATECHIN TETRAMETHYLETHER] | inactive | inactive | Active | 6.3 (≈ 18.2 µM) | inactive | Active | 6.3 (≈ 18.2 µM) | Active | Active | – | 25 (≈ 72.2 µM) | – | 25 (≈ 72.2 µM) | Activity (Aspergillus niger [15]): Active; Activity (Penicillium sp. [16]): Active |
| Oc1cc(O)c2c(c1)O[C@H](c1ccc(O)c(O)c1)[C@@H](O)C2 [CIANIDANOL] | Active | Active | Active | 1.6 (≈ 5.51 µM) | Active | Active | 1.6 (≈ 5.51 µM) | Active | Active | Active | 1.6 (≈ 5.51 µM) | Active | 1.6 (≈ 5.51 µM) | – |
